# The source made the active and inactive calls. The calls are words filed in the database; no cut-off is given here.
# How the values were obtained:
# HeLa [1] = test: Antiproliferative activity against human HeLa cells assessed as decrease in total cell population at 3.50 uM after 24 hrs; type: functional; design: scale not given: the % may be the effect or the level left
# Summary of the method: (§1)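 Cells seeded (8 · 10^5 per 60 mm dish), allowed to settle 24 h at 37 °C, 5% CO2, then treated with a single concentration for 24 or 48 h. Adherent and floating cells counted by Coulter counter. Total cell number given as % of untreated control; floating cells as % of total cell number.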
# HeLa [2] = test: Cell cycle arrest in human HeLa cells assessed as accumulation at G2/M phase at 3.50 uM after 48 hrs; type: functional
# Summary of the method: (§2)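 Cells seeded at 8 · 10^5 per 60 mm dish, allowed to settle 24 h (37 °C, 5% CO2), then exposed to the drug for 24 or 48 h. Adherent plus floating cells (5 · 10^5) were fixed in cold 70% ethanol at −20 °C overnight, treated with RNase A (100 µg/mL) and stained with propidium iodide (20 µg/mL) in Vindelov's solution for 30 min at RT. Flow cytometry used 488 nm excitation, FL-2 at 585 ± 21 nm, and histograms were modelled for G0/G1, S and G2/M fractions.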
# HeLa [3] = test: Induction of apoptosis in human HeLa cells at 3.50 uM after 24 hrs; type: functional
# Summary of the method: (§3)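 After 24 or 48 h of drug exposure, all cells were collected, combining trypsinised adherent cells with floating cells from the medium. Cells (1 × 10^6) were fixed in cold 70% ethanol overnight at −20 °C and stained with DAPI (10 µg/mL) for 30 min in the dark at RT. Under fluorescence microscopy, 300 cells per sample were scored, with condensed or fragmented nuclei counted as apoptotic.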
# HCT-116 [4] = test: (§4) Cell cycle arrest in human HCT116 cells assessed as accumulation at G0/G1 phase at 4.80 uM after 48 hrs; type: functional
# Summary of the method: (§5)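 Adherent plus floating cells (5 · 10^5) collected 24 or 48 h after treatment, fixed in cold 70% ethanol at −20 °C overnight, washed in PBS. RNase A (100 µg/mL) and propidium iodide (20 µg/mL) in Vindelov's solution, 30 min at RT. Flow cytometry with 488 nm excitation, emission 585 ± 21 nm; % cells per cycle phase from DNA content histograms.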
# HeLa [5] = test: Cell cycle arrest in human HeLa cells assessed as accumulation at G2/M phase at 3.50 uM after 24 hrs; type: functional; summary of the method: as §2
# HCT-116 [6] = test: Cytotoxicity against human HCT116 cells after 72 hrs by MTT assay; type: functional, cell-based; settings: Homo sapiens, HCT-116, 72 h
# HCT-116 [7] = test: Cell cycle arrest in human HCT116 cells assessed as accumulation at S phase at 4.80 uM after 48 hrs; type: functional; summary of the method: as §2
# HCT-116 [8] = test: Antiproliferative activity against human HCT116 cells assessed as decrease in total cell population at 4.80 uM after 24 hrs; type: functional; design: scale not given: the % may be the effect or the level left; summary of the method: as §1
# HeLa [9] = test: Cell cycle arrest in human HeLa cells assessed as accumulation at G0/G1 phase at 3.50 uM after 24 hrs; type: functional; summary of the method: as §2
# HeLa [10] = test: Cell cycle arrest in human HeLa cells assessed as accumulation at G0/G1 phase at 3.50 uM after 48 hrs; type: functional; summary of the method: as §2
# HeLa [11] = test: Antiproliferative activity against human HeLa cells assessed as decrease in total cell population at 3.50 uM after 48 hrs; type: functional; design: scale not given: the % may be the effect or the level left; summary of the method: as §1
# HCT-116 [12] = test: Induction of apoptosis in human HCT116 cells at 4.80 uM after 24 hrs; type: functional; summary of the method: as §3
# HeLa [13] = test: Cytotoxicity against human HeLa cells after 72 hrs by MTT assay; type: functional, cell-based
# HCT-116 [14] = test: Antiproliferative activity against human HCT116 cells assessed as increase of floating cells in total cell population at 4.80 uM after 24 hrs; type: functional; summary of the method: as §1
# HCT-116 [15] = test: Cytotoxicity against human HCT116 cells after 48 hrs by MTT assay; type: functional, cell-based; settings: HCT-116, 48 h
# HCT-116 [16] = test: Induction of apoptosis in human HCT116 cells at 4.80 uM after 48 hrs; type: functional; summary of the method: as §3
# HCT-116 [17] = test: Induction of DNA fragmentation in human HCT116 cells after 48 hrs; type: functional, cell-based
# Summary of the method: (§6)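 HCT-116 cells were treated for 24 or 48 h. Adherent and floating cells (5 × 10^5) were pooled, fixed in cold 70% ethanol and held overnight at −20 °C. Samples were treated with RNase A (100 µg/mL) and stained with propidium iodide (20 µg/mL) in Vindelov's solution for 30 min at RT. Flow cytometry used 488 nm excitation with emission at 585 nm. Subdiploid (subG0/G1) particles were scored on a logarithmic scale, with debris gated out on FSC × SSC.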
# HeLa [18] = test: Cell cycle arrest in human HeLa cells assessed as accumulation at S phase at 3.50 uM after 48 hrs; type: functional; summary of the method: as §2
# HeLa [19] = test: Antiproliferative activity against human HeLa cells assessed as increase of floating cells in total cell population at 3.50 uM after 24 hrs; type: functional; summary of the method: as §1
# HCT-116 [20] = test: Induction of DNA fragmentation in human HCT116 cells after 24 hrs; type: functional, cell-based; summary of the method: as §6
# HeLa [21] = test: Cytotoxicity against human HeLa cells after 48 hrs by MTT assay; type: functional, cell-based
# HCT-116 [22] = test: Cell cycle arrest in human HCT116 cells assessed as accumulation at G2/M phase at 4.80 uM after 48 hrs; type: functional; summary of the method: as §2
# DNA [23] = test: Binding affinity to calf thymus DNA at 4 uM by fluorescence spectrophotometric titration; type: nucleic-acid assay; settings: Bos taurus
# Summary of the method: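 ctDNA sonicated in TE buffer, concentration taken from A260 and given in base pairs. Compound (4 µM) in 0.01 M Tris, pH 7.4, 25 °C titrated with ctDNA (0–55 µM bp) until spectra stopped changing. Excitation 424 nm, slit widths 10 nm; binding constant derived from the change in emission.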
# HCT-116 [24] = test: Antiproliferative activity against human HCT116 cells assessed as increase of floating cells in total cell population at 4.80 uM after 48 hrs; type: functional; summary of the method: as §1
# HCT-116 [25] = test: Antiproliferative activity against human HCT116 cells assessed as decrease in total cell population at 4.80 uM after 48 hrs; type: functional; design: scale not given: the % may be the effect or the level left; summary of the method: as §1
# DNA [26] = test: Binding affinity to calf thymus DNA at 50 uM by circular dichroism spectrophotometric titration; type: nucleic-acid assay; settings: Bos taurus
# HeLa [27] = test: Induction of apoptosis in human HeLa cells at 3.50 uM after 48 hrs; type: functional; summary of the method: as §3
# HeLa [28] = test: Cell cycle arrest in human HeLa cells assessed as accumulation at S phase at 3.50 uM after 24 hrs; type: functional; summary of the method: as §2
# HCT-116 [29] = test: as §4; type: functional; summary of the method: as §5; remark: listed apart in the source
# HeLa [30] = test: Antiproliferative activity against human HeLa cells assessed as increase of floating cells in total cell population at 3.50 uM after 48 hrs; type: functional; summary of the method: as §1
# [31] = in the assay text read “after 24 hrs” for “after 48 hrs”
smiles,measurement,setting,value
CCCCCCNC(=O)Nc1ccc2cc3ccc(NC(=O)NCCCCCC)cc3nc2c1.Cl,Activity,HeLa [1],87.42%
same,Activity,HeLa [2],11.88%
same,Activity,HeLa [3],0.75%
same,Activity,HCT-116 [4],36%
same,Activity,HeLa [5],13.24%
same,IC50,HCT-116 [6],3.09 µM
same,Activity,HCT-116 [7],22.97%
same,Activity,HCT-116 [7]; [31],21.38%
same,Activity,HCT-116 [8],48.1%
same,Activity,HeLa [9],59.69%
same,Activity,HeLa [10],66.57%
same,Activity,HeLa [11],91.16%
same,Activity,HCT-116 [12],5.67%
same,IC50,HeLa [13],3.7 µM
same,Activity,HCT-116 [14],77.94%
same,IC50,HCT-116 [15],4.76 µM
same,Activity,HCT-116 [16],12.67%
same,Activity,HCT-116 [17],Active
same,Activity,HeLa [18],21.55%
same,Activity,HeLa [19],4.21%
same,Activity,HCT-116 [20],Active
same,IC50,HeLa [21],3.49 µM
same,Activity,HCT-116 [22],41.06%
same,Activity,HCT-116 [22]; [31],45.1%
same,K,DNA [23],0.9 ×10⁵ /M
same,Activity,HCT-116 [24],88.55%
same,Activity,HCT-116 [25],19.84%
same,Activity,DNA [26],Active
same,Activity,HeLa [27],1%
same,Activity,HeLa [28],27.08%
same,Activity,HCT-116 [29],35.98%
same,Activity,HeLa [30],4.41%

# — ChEMBL document CHEMBL1157145, “Cytotoxic activity of proflavine diureas: synthesis, antitumor, evaluation and DNA binding properties of 1',1''-(acridin-3,6-diyl)-3',3''-dialkyldiureas” (Bioorg Med Chem, 2008)
